What was measured:
[1] = biological target: T1, Integrin alpha-IIb/beta-3 (Homo sapiens, UniProt P05106+P08514); experiment: Equilibrium dissociation constant was measured from displacement of L-762,745 from Fibrinogen receptor of human platelets by flow cytometry
Target sequence in this assay (P05106 27-788 limits assumed): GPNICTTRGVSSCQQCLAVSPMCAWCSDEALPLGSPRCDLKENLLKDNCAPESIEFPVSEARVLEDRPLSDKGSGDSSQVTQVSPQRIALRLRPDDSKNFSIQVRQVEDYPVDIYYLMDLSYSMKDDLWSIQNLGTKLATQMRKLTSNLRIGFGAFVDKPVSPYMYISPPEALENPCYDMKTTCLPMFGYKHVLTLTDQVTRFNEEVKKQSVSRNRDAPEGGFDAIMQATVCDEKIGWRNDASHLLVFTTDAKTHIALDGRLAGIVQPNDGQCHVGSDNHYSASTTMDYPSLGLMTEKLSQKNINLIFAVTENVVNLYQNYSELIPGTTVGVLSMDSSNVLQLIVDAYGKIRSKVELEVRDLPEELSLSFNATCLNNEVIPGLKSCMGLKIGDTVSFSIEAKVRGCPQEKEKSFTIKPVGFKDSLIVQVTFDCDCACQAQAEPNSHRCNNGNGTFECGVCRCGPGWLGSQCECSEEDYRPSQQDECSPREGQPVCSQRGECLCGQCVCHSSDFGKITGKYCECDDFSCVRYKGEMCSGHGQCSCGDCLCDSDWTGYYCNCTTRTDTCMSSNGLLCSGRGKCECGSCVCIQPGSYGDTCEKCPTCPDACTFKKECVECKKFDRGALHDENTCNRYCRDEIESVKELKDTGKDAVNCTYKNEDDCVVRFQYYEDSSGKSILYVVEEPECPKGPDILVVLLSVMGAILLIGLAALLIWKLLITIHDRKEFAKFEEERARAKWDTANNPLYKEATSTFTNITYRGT
Target sequence in this assay (P08514 32-887 limits assumed): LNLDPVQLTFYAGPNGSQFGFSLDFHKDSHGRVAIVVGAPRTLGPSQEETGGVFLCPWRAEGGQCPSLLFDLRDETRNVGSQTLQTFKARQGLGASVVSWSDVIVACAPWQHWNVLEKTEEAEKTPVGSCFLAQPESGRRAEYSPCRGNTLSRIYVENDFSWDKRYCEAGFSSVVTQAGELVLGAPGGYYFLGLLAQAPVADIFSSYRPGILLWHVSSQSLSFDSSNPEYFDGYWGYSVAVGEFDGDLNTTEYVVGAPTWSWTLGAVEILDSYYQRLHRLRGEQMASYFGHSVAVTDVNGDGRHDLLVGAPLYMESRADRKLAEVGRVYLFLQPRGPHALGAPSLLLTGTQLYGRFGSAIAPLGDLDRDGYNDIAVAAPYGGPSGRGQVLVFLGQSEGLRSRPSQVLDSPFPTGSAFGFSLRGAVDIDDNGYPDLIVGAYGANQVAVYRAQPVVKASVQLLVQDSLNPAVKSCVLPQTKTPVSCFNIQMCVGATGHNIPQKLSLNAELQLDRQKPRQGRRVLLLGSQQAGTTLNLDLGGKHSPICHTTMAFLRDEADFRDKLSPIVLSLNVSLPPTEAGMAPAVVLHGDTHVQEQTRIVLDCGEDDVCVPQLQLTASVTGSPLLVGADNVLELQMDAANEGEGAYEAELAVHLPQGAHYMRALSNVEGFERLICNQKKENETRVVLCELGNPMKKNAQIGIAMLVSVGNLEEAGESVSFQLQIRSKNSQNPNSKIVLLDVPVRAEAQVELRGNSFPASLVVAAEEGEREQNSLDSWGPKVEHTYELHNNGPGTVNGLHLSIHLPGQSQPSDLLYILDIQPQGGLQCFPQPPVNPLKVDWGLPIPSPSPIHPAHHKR
Target sequence in this assay (P08514 891-1039 limits assumed): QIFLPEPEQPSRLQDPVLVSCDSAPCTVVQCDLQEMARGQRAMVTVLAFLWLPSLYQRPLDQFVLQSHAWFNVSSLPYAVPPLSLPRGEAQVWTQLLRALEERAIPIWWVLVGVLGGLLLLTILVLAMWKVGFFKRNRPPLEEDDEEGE

[2] = biological target: T1, Integrin alpha-IIb/beta-3; experiment: Displacement of L-762,745 from Fibrinogen Receptor of human platelets by flow cytometry
Procedure, shortened: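 Resting human gel-filtered platelets at 2 × 10⁶ cells/mL final, incubated 2 h at room temperature with fluorescein-labelled L-762,745 (110 nM final) and competitor at 0.05–1000 nM. Read by flow cytometry (FACScan).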
Target sequence in this assay (P05106 27-788 limits assumed): as the sequence (P05106 27-788 limits assumed) above
Target sequence in this assay (P08514 32-887 limits assumed): as the sequence (P08514 32-887 limits assumed) above
Target sequence in this assay (P08514 891-1039 limits assumed): as the sequence (P08514 891-1039 limits assumed) above

[3] = biological target: T1, Integrin alpha-IIb/beta-3; experiment: Inhibition of [125I]L-692884 binding to purified GPIIb/IIIa by silicate scintillation proximity assay(SPA); type: protein-complex assay
[4] = biological target: T1, Integrin alpha-IIb/beta-3; experiment: In vitro inhibition of [125I]L-692884 binding to Fibrinogen receptor by silicate scintillation proximity assay(SPA); type: protein-complex assay

| SMILES | Kd [1] | Kd [2] | ED50 [3] | IC50 [4] |
| --- | --- | --- | --- | --- |
| CCOCCS(=O)(=O)N[C@@H](CNC(=O)c1cc2cc(CCC3CCNCC3)sc2s1)C(=O)O | – | 1.2 nM | 0.13 nM | – |
| CS(=O)(=O)N[C@@H](CNC(=O)c1cc2cc(CCC3CCNCC3)sc2s1)C(=O)O | – | 52 nM | 1.2 nM | – |
| O=C(NC[C@H](NS(=O)(=O)c1cccnc1)C(=O)O)c1cc2sc(CCC3CCNCC3)cc2s1 | – | 0.08 nM | 0.11 nM | – |
| O=C(NC[C@H](NS(=O)(=O)c1cccnc1)C(=O)O)c1cc2cc(C3CCNCC3)sc2s1 | 22 nM | – | – | 0.45 nM |
| CCCCS(=O)(=O)N[C@@H](CNC(=O)c1cc2sc(CCC3CCNCC3)cc2s1)C(=O)O | 3 nM | – | – | 0.21 nM |
| O=C(NCC(NS(=O)(=O)c1cccnc1)C(=O)O)c1cc2cc(CCC3CCNCC3)sc2s1 (single isomer, unassigned) | 28 nM | – | 0.47 nM | – |
| CCCCS(=O)(=O)N[C@@H](CNC(=O)c1cc2cc(CCC3CCNCC3)sc2s1)C(=O)O | – | 5.6 nM | 0.12 nM | – |
| O=C(O)CCNC(=O)c1ccc2c(c1)C(=O)N(CCC1CCNCC1)C2 | 550 nM | – | – | 13 nM |
| O=C(NC[C@H](NS(=O)(=O)c1cccnc1)C(=O)O)c1cc2cc(CCCC3CCNCC3)sc2s1 | 17 nM | – | – | 0.07 nM |
| CCOCCS(=O)(=O)N[C@@H](CNC(=O)c1cc2sc(CCC3CCNCC3)cc2s1)C(=O)O | – | 1.1 nM | 0.27 nM | – |

Second part, the compound after the results:

| Kd [1] | Kd [2] | ED50 [3] | IC50 [4] | SMILES |
| --- | --- | --- | --- | --- |
| 0.15 nM | – | – | – | O=C(NC[C@H](NS(=O)(=O)c1ccccc1)C(=O)O)c1cc2sc(CCC3CCNCC3)cc2s1 |
| 0.026 nM | – | – | 0.09 nM | O=C(NC[C@H](NS(=O)(=O)c1ccc(Cl)cc1)C(=O)O)c1cc2cc(CCC3CCNCC3)sc2s1 |
| 0.023 nM | – | – | 0.03 nM | O=C(NC[C@H](NS(=O)(=O)c1ccccc1)C(=O)O)c1cc2cc(CCC3CCNCC3)sc2s1 |
| 0.092 nM | – | – | 0.04 nM | O=C(NC[C@H](NS(=O)(=O)c1cccs1)C(=O)O)c1cc2sc(CCC3CCNCC3)cc2s1 |
| 0.15 nM | – | – | 0.04 nM | O=C(NC[C@H](NS(=O)(=O)c1cccs1)C(=O)O)c1cc2cc(CCC3CCNCC3)sc2s1 |
| 2.2 nM | – | – | – | O=C(NC[C@H](NS(=O)(=O)c1cccnc1)C(=O)O)c1ccc2c(c1)C(=O)N(CCC1CCNCC1)C2 |
| 0.07 nM | – | – | 0.047 nM | O=C(NC[C@H](NS(=O)(=O)c1cccnc1)C(=O)O)c1cc2cc(CCC3CCNCC3)sc2s1 |

Reference: ChEMBL document CHEMBL1132259, “Non-peptide GPIIb/IIIa inhibitors. 20. Centrally constrained thienothiophene alpha-sulfonamides are potent, long acting in vivo inhibitors of platelet aggregation” (J Med Chem, 1999)
